# Laboratory results: ChEMBL document CHEMBL3259650, “Synthesis of symmetrically substituted 3,3-dibenzyl-4-hydroxy-3,4-dihydro-1H-quinolin-2-ones, as novel quinoline derivatives with antibacterial activity” (Eur J Med Chem, 2014)
# Calls of active or inactive are those of the source. No cut-off for these calls is given here.
# Tests used:
# Bacillus spizizenii = assay: Antibacterial activity against Bacillus subtilis ATCC 6633 assessed as growth inhibition after 24 hrs by micro dilution method; format: functional; conditions: ATCC 6633, 24 h
# How it was run: (§1)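 MIC determined by broth microdilution in casein soy broth (pH 7.3) at an inoculum of 10^5 CFU/mL, incubated 24 h at 37 C. Levofloxacin was the comparator and controls were run alongside. Samples were tested in quadruplicate.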
# Staphylococcus aureus [1] = assay: Antibacterial activity against Staphylococcus aureus ATCC 6538p assessed as growth inhibition after 24 hrs by micro dilution method; format: functional; how it was run: as §1
# Shigella sonnei [2] = assay: Antibacterial activity against Shigella sonnei ATCC 15305 assessed as growth inhibition after 24 hrs by micro dilution method; format: functional; conditions: ATCC 15305, 24 h; how it was run: as §1
# Pseudomonas aeruginosa = assay: Antibacterial activity against Pseudomonas aeruginosa ATCC […] assessed as growth inhibition after 24 hrs by micro dilution method; format: functional; how it was run: as §1
# Escherichia coli [3] = assay: Antibacterial activity against Escherichia coli ATCC 25922 assessed as growth inhibition after 24 hrs by micro dilution method; format: functional; conditions: ATCC 25922, 24 h; how it was run: as §1
# Staphylococcus aureus [4] = assay: Antibacterial activity against Staphylococcus aureus ATCC 6538p; format: functional; how it was run: as §1
# Shigella sonnei [5] = assay: Antibacterial activity against Shigella sonnei ATCC 15305; format: functional
# Escherichia coli [6] = assay: Antibacterial activity against Escherichia coli ATCC 25922; format: functional
# Enterococcus sp. [7] = assay: Antibacterial activity against Enterococcus sp. ATCC 6589 assessed as growth inhibition after 24 hrs by micro dilution method; format: functional; conditions: ATCC 6589, 24 h; how it was run: as §1
# Klebsiella aerogenes = assay: Antibacterial activity against Enterobacter aerogenes ATCC 13048 assessed as growth inhibition after 24 hrs by micro dilution method; format: functional; conditions: ATCC 13048, 24 h; how it was run: as §1
# Salmonella typhimurium [8] = assay: Antibacterial activity against Salmonella typhimurium ATCC 14028 assessed as growth inhibition after 24 hrs by micro dilution method; format: functional, Salmonella enterica subsp. enterica serovar Typhimurium; conditions: Salmonella enterica, ATCC 14028, 24 h; how it was run: as §1
# Morganella morganii [9] = assay: Antibacterial activity against Morganella morganii ATCC 8019 assessed as growth inhibition after 24 hrs by micro dilution method; format: functional; conditions: ATCC 8019, 24 h; how it was run: as §1
# Enterococcus sp. [10] = assay: Antibacterial activity against Enterococcus sp. ATCC 6589; format: functional
# Salmonella typhimurium [11] = assay: Antibacterial activity against Salmonella typhimurium ATCC 14028; format: functional, Salmonella enterica subsp. enterica serovar Typhimurium; how it was run: as §1
# Morganella morganii [12] = assay: Antibacterial activity against Morganella morganii ATCC 8019; format: functional
# Enterococcus sp. [13] = assay: Antibacterial activity against Enterococcus sp. ATCC 6589 assessed as growth inhibition by measuring turbidity of medium at MIC measured over 10 hrs by microplate reader analysis; format: functional, organism-based
# How it was run: (§2)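 Overnight casein soy broth cultures (37 C) were centrifuged, resuspended in fresh medium and adjusted to about 5 10^7 cells/mL (OD620 0.2). Cells were grown in microplate wells to mid-log phase, then twofold serial dilutions of the test agents in fresh medium were added. OD620 was read every 15 min at 23 C for 10 h, with 30 s shaking between reads. Runs were in quadruplicate.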
# Morganella morganii [14] = assay: Antibacterial activity against Morganella morganii ATCC 8019 assessed as growth inhibition by measuring turbidity of medium at >= MIC measured over 10 hrs by microplate reader analysis; format: functional, organism-based; how it was run: as §2
# Burkholderia cepacia = assay: Antibacterial activity against Burkholderia cepacia ATCC 17759; format: functional
# Enterococcus sp. [15] = assay: Antibacterial activity against Enterococcus sp. ATCC 6589 assessed as growth inhibition by measuring turbidity of medium measured over 10 hrs by microplate reader analysis; format: functional, organism-based; how it was run: as §2
# Morganella morganii [16] = assay: Antibacterial activity against Morganella morganii ATCC 8019 assessed as growth inhibition by measuring turbidity of medium measured over 10 hrs by microplate reader analysis; format: functional, organism-based; how it was run: as §2
# Enterococcus sp. [17] = assay: Antibacterial activity against Enterococcus sp. ATCC 6589 assessed as growth inhibition by measuring turbidity of medium at 25 to 400 ug/mL measured over 10 hrs by microplate reader analysis; format: functional, organism-based; how it was run: as §2
# Enterococcus sp. [18] = assay: Antibacterial activity against Enterococcus sp. ATCC 6589 assessed as growth inhibition by measuring turbidity of medium at 3.12 ug/mL measured after 3 hrs by microplate reader analysis; format: functional, organism-based; how it was run: as §2
Structure (SMILES),MIC (Bacillus spizizenii) [µg/mL],MIC (Staphylococcus aureus [1]) [µg/mL],MIC (Shigella sonnei [2]) [µg/mL],MIC (Pseudomonas aeruginosa) [µg/mL],MIC (Escherichia coli [3]) [µg/mL],MLC (Staphylococcus aureus [4]) [µg/mL],MLC (Shigella sonnei [5]) [µg/mL],MLC (Escherichia coli [6]) [µg/mL],other results
O=C1Nc2ccc(Cl)cc2C(O)C1(Cc1ccccc1)Cc1ccccc1 (configuration not stated),12.5,25,12.5,50,12.5,>200,>200,200,
COc1ccc2c(c1)C(O)C(Cc1ccccc1)(Cc1ccccc1)C(=O)N2 (configuration not stated),50,100,100,100,100,>200,>200,>200,
Cc1ccc2c(c1)C(O)C(Cc1ccccc1)(Cc1ccccc1)C(=O)N2 (configuration not stated),50,50,50,100,25,>200,>200,>200,
COc1cccc2c1NC(=O)C(Cc1ccccc1)(Cc1ccccc1)C2O (configuration not stated),100,100,100,100,100,>200,>200,>200,
CCN1C(=O)C(Cc2ccccc2)(Cc2ccccc2)C(O)c2ccccc21 (configuration not stated),12.5,100,200,100,100,>200,>200,>200,
CCOC(=O)CN1C(=O)C(Cc2ccccc2)(Cc2ccccc2)C(O)c2ccccc21 (configuration not stated),> 200,> 200,> 200,> 200,100,,,>200,
O=C1Nc2ccc(Cl)cc2C(O)C1(Cc1ccc(Cl)cc1)Cc1ccc(Cl)cc1 (configuration not stated),3.12,3.12,3.12,50,3.12,12.5,12.5,50,MIC (Enterococcus sp. [7]): 6.25 µg/mL; MIC (Klebsiella aerogenes): 50 µg/mL; MIC (Salmonella typhimurium [8]): 50 µg/mL; MIC (Morganella morganii [9]): 6.25 µg/mL; MLC (Enterococcus sp. [10]): 50 µg/mL; MLC (Salmonella typhimurium [11]): 100 µg/mL; MLC (Morganella morganii [12]): 6.25 µg/mL; growth inhibition (GI) (Enterococcus sp. [13]): Active; growth inhibition (GI) (Morganella morganii [14]): Active
O=C1Nc2ccccc2C(O)C1(Cc1ccccc1)Cc1ccccc1 (configuration not stated),100,50,50,100,100,>200,>200,>200,
CCN1C(=O)C(Cc2ccc(Cl)cc2)(Cc2ccc(Cl)cc2)C(O)c2cc(Cl)ccc21 (configuration not stated),3.12,6.25,50,50,50,50,100,100,MIC (Enterococcus sp. [7]): 6.25 µg/mL; MIC (Klebsiella aerogenes): 50 µg/mL; MIC (Salmonella typhimurium [8]): 50 µg/mL; MIC (Morganella morganii [9]): 6.25 µg/mL; MLC (Enterococcus sp. [10]): 25 µg/mL; MLC (Salmonella typhimurium [11]): 100 µg/mL; MLC (Burkholderia cepacia): 12.5 µg/mL; MLC (Morganella morganii [12]): 12.5 µg/mL; growth inhibition (GI) (Enterococcus sp. [15]): Dose-dependent effect; growth inhibition (GI) (Morganella morganii [16]): Dose-dependent effect
CN1C(=O)C(Cc2ccccc2)(Cc2ccccc2)C(O)c2ccccc21 (configuration not stated),50,100,100,100,50,>200,>200,>200,
COc1ccc(CC2(Cc3ccc(OC)cc3)C(=O)Nc3ccccc3C2O)cc1 (configuration not stated),100,100,100,100,100,200,>200,>200,
CC1(C)S[C@@H]2[C@H](NC(=O)[C@H](N)c3ccccc3)C(=O)N2[C@H]1C(=O)O,,,,,,,,,growth inhibition (GI) (Enterococcus sp. [17]): Active
O=C1Nc2ccccc2C(O)C1(Cc1ccccc1Cl)Cc1ccccc1Cl (configuration not stated),12.5,12.5,12.5,100,12.5,200,200,200,growth inhibition (GI) (Enterococcus sp. [18]): inactive
O=C1Nc2ccc(F)cc2C(O)C1(Cc1ccccc1)Cc1ccccc1 (configuration not stated),25,50,25,50,25,>200,>200,>200,
O=C1N(Cc2ccc(Cl)cc2)c2ccc(Cl)cc2C(O)C1(Cc1ccc(Cl)cc1)Cc1ccc(Cl)cc1 (configuration not stated),> 100,50,50,50,50,100,100,>100,
O=C1N(Cc2ccccc2)c2ccccc2C(O)C1(Cc1ccccc1)Cc1ccccc1 (configuration not stated),100,100,200,> 200,100,>200,>200,>200,
O=C1Nc2ccccc2C(O)C1(Cc1ccc(Cl)cc1)Cc1ccc(Cl)cc1 (configuration not stated),1.56,6.25,6.25,100,1.52,100,100,25,
